High-throughput results: PubChem, several laboratories
ERa SRC1 inh: ERα–SRC-1 coactivator interaction inhibitors, primary screen, biochemical, TR-FRET, ERα LBD, estradiol-bound; Estrogen receptor (Homo sapiens), P03372; TR-FRET ER-alpha LBD / SRC-1 peptide; inhibition, % at 25.6 µM; 86,000 tested, 1.7% active; AID 629, 2007; in the data active = inhibition above about 50%;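 also: 0% = receptor plus peptide control and 100% = peptide only without receptor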
Smad3 inh: Smad3/FoxH1 peptide binding inhibitors, primary screen, biochemical, TR-FRET; Mothers against decapentaplegic homolog 3 (Homo sapiens), P84022; inhibition, % at 25 µM; TR-FRET Smad3/Dy647-FoxH1 peptide binding, europium anti-His; 88,000 tested, 0.29% active;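 active = compounds that reduce the energy-transfer binding signal between the protein and its labelled peptide by more than half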;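 also: 0% = Smad3 plus labelled peptide maximal FRET and 100% = peptide-only background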
Rev-RRE block: HIV-1 Rev-RRE binding inhibitors, primary screen, biochemical, FRET, protein-RNA interaction | P05866 | Rev peptide-RRE RNA binding | inhibition, % at 8 µM | 97,000 tested, 0.79% active;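 active = inhibition above the screen-wide mean plus 3 SD, cut at about 35% in these data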;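 also: 0% = median DMSO wells and 100% = median Neomycin B control wells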
Target sequence (P05866 whole entry, looked up): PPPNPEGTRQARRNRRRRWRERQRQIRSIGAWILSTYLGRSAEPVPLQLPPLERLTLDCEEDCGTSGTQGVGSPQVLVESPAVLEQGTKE
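Test system – labelled RRE RNA duplex and labelled Rev peptide · Reagent – labelled Rev peptide · Doses – one concentration, 8 µM nominal · Incubation – 5 + 15 min at 25 °C · Signal – FRET fluorescence readout · Read-out basis – % inhibition of FRET ratio versus controls · Control set – DMSO wells as 0% and neomycin B wells as 100% inhibition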
FAK inh: FAK kinase inhibitors, primary screen, biochemical; Focal adhesion kinase 1 (Homo sapiens), Q05397; biochemical FAK kinase activity assay; inhibition, %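 (tested at 7 µM)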; 97,000 tested, 0.84% active; in the data active = inhibition above about 19%;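 also: 0% = DMSO and 100% = reference compound high control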
ERb SRC1 inh: inhibitors of ERβ-SRC1 coactivator interaction, primary screen, biochemical, TR-FRET, ERβ LBD, SRC-1 peptide; TR-FRET ER-beta LBD / SRC1-Cy5 peptide binding; receptor agonist-loaded with 1 µM estradiol; AID 633, 2007; Estrogen receptor beta (Homo sapiens), Q92731; inhibition, % at 25.6 µM; 86,000 tested, 1.3% active;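 active = compounds whose percent inhibition of the receptor-coactivator binding signal exceeds about 50% in the single-dose screen, limit read from the data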;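 also: 0% = receptor plus peptide wells without compound and 100% = peptide-only wells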
Target sequence (Q92731 whole entry, looked up, the tested form may be a part): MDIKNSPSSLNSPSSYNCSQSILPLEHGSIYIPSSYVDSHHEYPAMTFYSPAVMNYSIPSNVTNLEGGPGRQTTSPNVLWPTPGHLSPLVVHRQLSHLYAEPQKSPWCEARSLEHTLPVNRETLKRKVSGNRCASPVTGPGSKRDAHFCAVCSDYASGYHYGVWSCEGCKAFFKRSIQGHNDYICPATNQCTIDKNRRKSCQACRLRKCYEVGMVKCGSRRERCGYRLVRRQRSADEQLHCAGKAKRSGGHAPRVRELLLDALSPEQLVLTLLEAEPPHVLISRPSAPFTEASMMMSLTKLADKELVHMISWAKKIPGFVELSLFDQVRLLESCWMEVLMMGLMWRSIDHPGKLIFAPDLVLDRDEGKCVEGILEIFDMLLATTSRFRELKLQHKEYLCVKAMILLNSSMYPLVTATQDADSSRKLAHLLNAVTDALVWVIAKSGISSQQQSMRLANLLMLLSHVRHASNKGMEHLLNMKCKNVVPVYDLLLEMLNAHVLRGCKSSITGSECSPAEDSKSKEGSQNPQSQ
ERa coact pot: enhancers of ERα–SRC-1 coactivator binding, primary screen, biochemical, TR-FRET, ERα LBD, low estradiol; AID 639, 2007; TR-FRET ERalpha-LBD/SRC-Cy5 coactivator binding, 2 h; 100 = basal binding, no effect; coactivator binding (% of control), % at 25.6 µM; 86,000 tested, 1.3% active; in the data active = activity above about 200%;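 also: binding measured in presence of low estradiol as agonist stimulus; 0% = peptide alone without receptor and 100% = receptor with peptide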
Numbers without * were called inactive; · = no result shown; [ ] = another dose, or the depositor's remark. This is a sample that favours compounds with a hit; in the whole collection about 4% have one here.

SMILES	ERa SRC1 inh	Smad3 inh	Rev-RRE block	FAK inh	ERb SRC1 inh	ERa coact pot
COc1ccc(NC(=O)c2sc3cc(C(F)(F)F)cnc3c2-c2cccs2)cc1	34	26	15	-31	27	233*[fluorescence artefact?]
NN(CC(=O)O)CC(=O)O	·	-4	·	·	·	·
O=C(CSc1nnc(-c2ccncc2)n1-c1ccc(Cl)cc1)N1CCOCC1	-4	9	0	1	-6	111
Cc1ccccc1NC(=O)CN1C(=O)S/C(=C\c2cccn2-c2cccc(C(=O)O)c2)C1=O	·	·	-4	-3	·	·
COc1cccc2sc(N3CCN(c4nc5ccccc5s4)CC3)nc12	49	4	2	12	30	236*
O=C(Cn1c(=O)oc2cc(S(=O)(=O)N3CCCC3)ccc21)NC1CCCc2ccccc21 (stereo not given)	89*[fluorescence artefact?]	4	·	·	67*[fluorescence artefact?]	36
c1ccc2c(CC3NCCN3)cccc2c1	·	-4	·	·	·	·
CCn1c(SCc2ccc(OC)cc2)nnc1-c1ccncc1	-7	-6	4	0	-8	109
Cc1noc(C)c1C(=O)NCCc1ccc(Cl)cc1	-2	9	95*[fluorescence artefact?]	1	-1	99
Brc1ccc(C2=CC(c3cccs3)n3ncnc3N2)cc1 (stereo not given)	26	-1	135*[fluorescence artefact?]	11	1	78
CC1CCc2c(sc(NC(=O)c3ccc(Cn4cc([N+](=O)[O-])cn4)o3)c2C#N)C1 (stereo not given)	61*	-3	14	19	64*	70
O=C(CSc1oc(-c2ccco2)nc1S(=O)(=O)c1ccc(Cl)cc1)NCC1CCCO1 (stereo not given)	54*[fluorescence artefact?]	-9	6	0	43	44
CN(C)c1ccc(/C=C/C(O)=C2/C(=O)N(C)C3(C)CC2c2ccccc2O3)cc1 (stereo not given)	74*[fluorescence artefact?]	7	121*[fluorescence artefact?]	0	60*[fluorescence artefact?]	27
O=S(=O)(/N=C(/Sc1ccccc1)c1ccccc1)c1ccccc1	77*	5	4	1	54*[fluorescence artefact?]	64
COc1cc2c3cc1Oc1cc(ccc1O)C[C@@H]1c4c(cc(OC)c(O)c4Oc4ccc(cc4)C[C@H]3[N+](C)(C)CC2)CC[N+]1(C)C	·	2	·	·	·	·
CCOC(=O)N1CCN(S(=O)(=O)c2ccc(C(=O)Nc3nc4ccccc4s3)cc2)CC1	42	-13	-6	-11	30	280*[fluorescence artefact?]
CN1CCN(c2ccc(Cl)cc2NC(=O)c2nn(-c3ccccc3)c(=O)c3ccccc23)CC1	13	0	16	1	37	242*[fluorescence artefact?]
CCNC(=O)CC1C(=O)N(c2ccc(F)cc2)C(=O)N1Cc1ccc(OC)cc1 (stereo not given)	55*[fluorescence artefact?]	2	6	5	-3	138
CCCc1cc(COC)c(C#N)c(=O)[nH]1	·	7	·	·	·	·
Cc1nn(CC(=O)NCc2cccc3ccccc23)c(=O)c2ccccc12	-27	-8	1	1	-9	257*[fluorescence artefact?]
CN(c1ccccc1C(=O)Nc1ccc2c(c1)OCCO2)S(C)(=O)=O	-23	11	2	0	-25	121
NCc1ccc(C(=O)O)cc1	·	7	·	·	·	·
Cn1cnnc1SCc1cccc(Br)c1	21	-13	8	-2	52*[fluorescence artefact?]	89
CCOC(=O)c1c(C)oc2c1c(C(c1ccncc1)N1CCOCC1)c(O)c1ccccc12 (stereo not given)	68*[fluorescence artefact?]	9	3	6	71*[fluorescence artefact?]	93
O=C(Nc1ccc2c(c1)OCO2)C1CCN(S(=O)(=O)c2cccs2)CC1	5	7	2	8	4	92
SMILES	ERa SRC1 inh	Smad3 inh	Rev-RRE block	FAK inh	ERb SRC1 inh	ERa coact pot
C=CCSc1nnc2c(n1)OC(c1c(C)[nH]n(-c3ccccc3)c1=O)Nc1ccccc1-2 (stereo not given)	·	·	-2	-2	·	·
CC1(C)C(=O)Nc2ccccc2N1C(=O)COc1ncnc2c(Cl)cc(Cl)cc12	-6	-6	4	-2	-3	93
Cc1nn(C)cc1/C=C1\SC(=S)NC1=O	·	·	2	-1	·	·
O=C(O)[C@@H]1[C@H]2C[C@@H]3[C@@H](OC(=O)[C@@H]31)[C@H]2Br	·	-9	·	·	·	·
COCCN(CCOC)S(=O)(=O)c1ccc(C(=O)Nc2nc(-c3ccncc3)cs2)cc1	9	2	0	-3	3	211*
Cc1c(C(=O)N2CCN(c3ccccc3)CC2)sc2ncnc(N3CCN(c4ccccc4)CC3)c12	2	7	-5	-1	8	400*[fluorescence artefact?]
CC(C)C[C@@H](N)C(=O)Nc1ccc2ccccc2c1	·	-5	·	·	·	·
COCCOC(=O)c1c(C)oc2ccc(NS(=O)(=O)c3ccccc3)cc12	0	1	10	2	0	106
CC1=CC(C)(C)Nc2ccc(CSc3ccccc3)cc21	·	1	·	·	·	·
Cc1ccc(C)c(/C(O)=C2/C(=O)C(=O)N(CCN3CCOCC3)C2c2ccco2)c1 (stereo not given)	46	15	2	3	51*	81
C=CCn1c(SCC(=O)c2c(N)n(CCC)c(=O)n(C)c2=O)nc2sc(CC)cc2c1=O	49	-88	-1	3	37	445*[fluorescence artefact?]
O=C(Nc1ccc2nn(-c3ccccc3)nc2c1)c1ccc2c(c1)OCO2	51*	-19	10	10	36	181
O=C(CS(=O)(=O)c1cn(Cc2ccccc2Cl)c2ccccc12)N1CCOCC1	-3	-13	12	-2	1	90
Cc1ccc(S(=O)(=O)NC(=O)OC23COCN2COC3)cc1	·	21	·	·	·	·
CC1(C)Cc2c(c(N3CCOCC3)nc3sc(-c4ccc(C(=O)O)o4)c(N)c23)CO1	·	·	40*	0	·	·
Cc1ccc(C2C(C#N)=C(N)Oc3c2sc2ccccc32)o1 (stereo not given)	70*[fluorescence artefact?]	8	94*[fluorescence artefact?]	7	70*[fluorescence artefact?]	74
O=C(O)c1ccccc1-c1ccccc1C(=O)Nc1ccc2c(c1)Cc1ccccc1-2	·	23	·	·	·	·
COc1cc(N=Nc2cccc(S(N)(=O)=O)c2)c2ccccc2c1N	·	28	·	·	·	·
Cc1ccc(NC(=O)c2nnn(-c3cc(C)cc(C)c3)c2N)cc1	22	5	12	0	-7	119
O=C(NCc1ccc2c(c1)OCO2)c1ccccn1	2	0	4	0	-1	98
CCOC(=O)Cc1ccc(NS(=O)(=O)c2ccc(SC)cc2)cc1	54*	3	7	-1	18	52
O=C(Nc1ccccc1)N(C1=NCCC1)c1ccc(OC(F)F)cc1	-8	4	6	3	-18	118
C1=C(c2ccc(-c3ccccc3)cc2)Nc2ncnn2C1c1ccco1 (stereo not given)	69*[fluorescence artefact?]	2	118*[fluorescence artefact?]	1	32	110
